In brackets after ≈: the same amount, converted by molar mass.
Test system: not listed separately
Test: In vitro therapeutic index value is the ratio between IC50 values of [J] and [P]
Type: cell-based
Settings: human, Jurkat cells; read-out: TI

Point of comparison: `CNc1ccc(Nc2c3ccc(N)cc3nc3cc(N)ccc23)cc1`, selectivity ratio 72. Against it:
- CNc1ccc(Nc2c3ccccc3nc3ccccc23)cc1 — lower, 3.8
- COc1cc(NS(C)(=O)=O)ccc1Nc1c2ccccc2nc2cc(N)ccc12 — lower, < 5
- COc1cc(Nc2c3ccccc3nc3ccccc23)ccc1NS(C)(=O)=O [o-Amsacrine] — lower, 0.4
- CCCCCNCc1ccc(Nc2c3ccc(N)cc3nc3cc(N)ccc23)cc1 — lower, 27
- Nc1ccc2c(Nc3ccccc3)c3ccc(N)cc3nc2c1 — lower, 50
- Nc1ccc2c(=Nc3ccc(S(N)(=O)=O)cc3)c3ccc(N)cc3[nH]c2c1 — higher, 1000
- CN(C)Cc1ccc(Nc2c3ccc(Cl)cc3nc3cc(Cl)ccc23)cc1 — lower, 20
- COc1cc(Nc2c3ccc(N)cc3nc3cc(N)ccc23)ccc1NS(C)(=O)=O — lower, 17
- CN(C)c1ccc(Nc2c3ccccc3nc3cc(N)ccc23)cc1 — lower, < 3.5
- CN(C)S(=O)(=O)c1ccc(Nc2c3ccc(N)cc3nc3cc(N)ccc23)cc1 — lower, 31
- COc1cc(N=c2c3ccccc3[nH]c3cc(N)ccc23)ccc1NS(C)(=O)=O — lower, < 0.4
- CS(=O)(=O)Nc1ccc(Nc2c3ccc(N)cc3nc3cc(N)ccc23)cc1 — lower, 33
- CNC(=O)c1ccc(Nc2c3ccc(N)cc3nc3cc(N)ccc23)cc1 — higher, > 500
- Nc1ccc2c(Nc3ccc(O)cc3)c3ccc(N)cc3nc2c1 — higher, 200
- CS(=O)(=O)Nc1ccc(Nc2c3ccccc3nc3cc(N)ccc23)cc1 — lower, 0.7
- [N-]=[N+]=Nc1ccc2c(Nc3ccc(C(N)=O)cc3)c3ccc(N=[N+]=[N-])cc3nc2c1 — lower, 25
- Cc1ccc(Nc2c3ccc(N)cc3nc3cc(N)ccc23)cc1 — lower, 20
- COc1ccc2c(Nc3ccc(S(N)(=O)=O)cc3)c3ccc(OC)cc3nc2c1 — lower, < 3.2

Test system: Plasmodium falciparum
Test: Inhibitory concentration IC50 against Plasmodium falciparum K1 by [3H]hypoxanthine uptake over 24 hr
Type: functional, organism-based
Settings: not given
How it was run: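 K1 strain of P. falciparum (chloroquine- and pyrimethamine-resistant) in infected erythrocyte suspensions at 0.5% initial parasitemia, exposed to drug for 24 h at 37 °C. Read-out is [3H]hypoxanthine incorporation into parasites. IC50 is the concentration giving 50% inhibition relative to untreated controls.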

Point of comparison: `COc1cc(NS(C)(=O)=O)ccc1Nc1c2ccccc2nc2cc(N)ccc12`, IC50 200 nM. Against it:
- CNc1ccc(Nc2c3ccccc3nc3ccccc23)cc1 — 2-fold higher, 400 nM
- COc1cc(Nc2c3ccccc3nc3ccccc23)ccc1NS(C)(=O)=O [o-Amsacrine] — 130-fold higher, 26000 nM
- CCCCCNCc1ccc(Nc2c3ccc(N)cc3nc3cc(N)ccc23)cc1 — 3-fold higher, 600 nM
- Nc1ccc2c(Nc3ccccc3)c3ccc(N)cc3nc2c1 — 1.5-fold higher, 300 nM
- Nc1ccc2c(=Nc3ccc(S(N)(=O)=O)cc3)c3ccc(N)cc3[nH]c2c1 — 10-fold lower, 20 nM
- NS(=O)(=O)c1ccc(Nc2c3ccc(Cl)cc3nc3cc(Cl)ccc23)cc1 — higher, > 10000 nM
- CN(C)Cc1ccc(Nc2c3ccc(Cl)cc3nc3cc(Cl)ccc23)cc1 — within 1.5-fold, 250 nM
- COc1cc(Nc2c3ccc(N)cc3nc3cc(N)ccc23)ccc1NS(C)(=O)=O — 2.5-fold higher, 500 nM
- CN(C)c1ccc(Nc2c3ccccc3nc3cc(N)ccc23)cc1 — within 1.5-fold, 290 nM
- CN(C)S(=O)(=O)c1ccc(Nc2c3ccc(N)cc3nc3cc(N)ccc23)cc1 — within 1.5-fold, 160 nM
- COc1cc(N=c2c3ccccc3[nH]c3cc(N)ccc23)ccc1NS(C)(=O)=O — 14-fold higher, 2700 nM
- CNc1ccc(Nc2c3ccc(N)cc3nc3cc(N)ccc23)cc1 — within 1.5-fold, 160 nM
- CS(=O)(=O)Nc1ccc(Nc2c3ccc(N)cc3nc3cc(N)ccc23)cc1 — 6.7-fold lower, 30 nM
- CNC(=O)c1ccc(Nc2c3ccc(N)cc3nc3cc(N)ccc23)cc1 — 5-fold lower, 40 nM
- Nc1ccc2c(Nc3ccc(O)cc3)c3ccc(N)cc3nc2c1 — 4-fold lower, 50 nM
- CS(=O)(=O)Nc1ccc(Nc2c3ccccc3nc3cc(N)ccc23)cc1 — 15-fold higher, 3000 nM
- [N-]=[N+]=Nc1ccc2c(Nc3ccc(C(N)=O)cc3)c3ccc(N=[N+]=[N-])cc3nc2c1 — 3.3-fold lower, 60 nM
- Cc1ccc(Nc2c3ccc(N)cc3nc3cc(N)ccc23)cc1 — within 1.5-fold, 150 nM
- COc1ccc2c(Nc3ccc(S(N)(=O)=O)cc3)c3ccc(OC)cc3nc2c1 — higher, > 10000 nM

Biological target: T1, DNA topoisomerase 2 (Plasmodium falciparum K1) (UniProt P41001)
T1 sequence (whole entry): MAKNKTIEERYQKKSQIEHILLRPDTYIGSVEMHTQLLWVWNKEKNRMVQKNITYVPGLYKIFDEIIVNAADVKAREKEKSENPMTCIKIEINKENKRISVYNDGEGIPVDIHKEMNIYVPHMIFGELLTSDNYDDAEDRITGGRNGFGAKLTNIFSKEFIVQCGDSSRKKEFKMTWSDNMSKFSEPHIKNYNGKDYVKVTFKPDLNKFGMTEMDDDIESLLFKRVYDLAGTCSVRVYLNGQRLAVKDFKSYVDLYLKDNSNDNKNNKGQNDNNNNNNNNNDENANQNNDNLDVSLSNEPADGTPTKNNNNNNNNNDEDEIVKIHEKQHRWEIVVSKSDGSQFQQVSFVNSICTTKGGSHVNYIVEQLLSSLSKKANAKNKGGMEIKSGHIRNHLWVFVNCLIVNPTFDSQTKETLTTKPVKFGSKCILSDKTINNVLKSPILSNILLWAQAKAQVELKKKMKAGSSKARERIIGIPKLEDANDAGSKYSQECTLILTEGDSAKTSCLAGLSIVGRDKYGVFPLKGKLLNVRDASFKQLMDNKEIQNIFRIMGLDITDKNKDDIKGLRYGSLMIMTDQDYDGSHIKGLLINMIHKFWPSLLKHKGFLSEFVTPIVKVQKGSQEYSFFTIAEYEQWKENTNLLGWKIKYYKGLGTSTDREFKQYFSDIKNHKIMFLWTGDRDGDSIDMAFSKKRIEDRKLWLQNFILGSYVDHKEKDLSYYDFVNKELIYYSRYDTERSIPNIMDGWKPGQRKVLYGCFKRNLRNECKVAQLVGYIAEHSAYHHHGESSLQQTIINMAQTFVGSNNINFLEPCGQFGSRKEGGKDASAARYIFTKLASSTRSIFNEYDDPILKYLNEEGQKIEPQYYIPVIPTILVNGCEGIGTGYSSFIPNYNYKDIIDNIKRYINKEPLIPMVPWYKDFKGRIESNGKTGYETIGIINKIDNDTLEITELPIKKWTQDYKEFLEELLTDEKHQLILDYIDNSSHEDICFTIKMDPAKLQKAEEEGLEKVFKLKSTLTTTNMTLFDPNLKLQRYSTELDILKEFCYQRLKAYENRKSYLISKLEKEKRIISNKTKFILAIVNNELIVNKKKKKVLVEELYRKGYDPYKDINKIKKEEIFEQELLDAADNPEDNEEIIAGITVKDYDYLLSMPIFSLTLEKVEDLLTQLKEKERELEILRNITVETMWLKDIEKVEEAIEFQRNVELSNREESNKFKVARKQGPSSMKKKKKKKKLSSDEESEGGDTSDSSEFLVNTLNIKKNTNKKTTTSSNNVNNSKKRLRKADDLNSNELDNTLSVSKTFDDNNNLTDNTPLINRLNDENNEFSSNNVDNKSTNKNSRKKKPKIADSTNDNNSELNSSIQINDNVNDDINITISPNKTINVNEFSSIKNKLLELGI
Test: Minimum inhibitory concentration required to completely inhibit topoisomerase II activity from Plasmodium falciparum was determined using P4 DNA […] assay
Settings: not given

Point of comparison: `Nc1ccc2c(=Nc3ccc(S(N)(=O)=O)cc3)c3ccc(N)cc3[nH]c2c1`, MIC 6 µM (≈ 2.28 µg/mL). Against it:
- NS(=O)(=O)c1ccc(Nc2c3ccc(Cl)cc3nc3cc(Cl)ccc23)cc1 — 17-fold higher, 100 µM (≈ 41.8 µg/mL)
- CS(=O)(=O)Nc1ccc(Nc2c3ccc(N)cc3nc3cc(N)ccc23)cc1 — the same, 6 µM (≈ 2.36 µg/mL)
- Nc1ccc2c(Nc3ccc(O)cc3)c3ccc(N)cc3nc2c1 — the same, 6 µM (≈ 1.9 µg/mL)
- [N-]=[N+]=Nc1ccc2c(Nc3ccc(C(N)=O)cc3)c3ccc(N=[N+]=[N-])cc3nc2c1 — 8.3-fold higher, 50 µM (≈ 19.8 µg/mL)
- COc1ccc2c(Nc3ccc(S(N)(=O)=O)cc3)c3ccc(OC)cc3nc2c1 — higher, > 100 µM

Test system: Plasmodium falciparum
Test: Inhibitory concentration against Plasmodium falciparum D6 infected erythrocytes
Type: functional, organism-based
Settings: not given

With `C[C@@H]1CC[C@H]2[C@@H](C)C(=O)O[C@@H]3O[C@@]4(C)CC[C@@H]1[C@]32OO4` [ARTEMISININ] the IC50 was 13 nM.

Biological target: DNA topoisomerase II (Homo sapiens) (UniProt P11388+Q02880)
Test: Minimum inhibitory concentration required to completely inhibit topoisomerase II activity from jurkat human leukemia cells was determined using P4 DNA unknotting assay
Settings: not given
How it was run: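 Enzyme is a partially purified topoisomerase II extract from midlog Jurkat cells, made by sonication in Tris pH 8/KCl/MgCl2/EGTA buffer with protease inhibitors, then PEG/KCl precipitation. Extract is diluted to a set P4 DNA unknotting activity. Proteinase K method scores unknotting and linearization of phage P4 DNA on 0.7% agarose gels stained with ethidium bromide. MIC is the concentration giving complete inhibition.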

Point of comparison: `CS(=O)(=O)Nc1ccc(Nc2c3ccc(N)cc3nc3cc(N)ccc23)cc1`, MIC 10 µM (≈ 3.93 µg/mL). Against it:
- Nc1ccc2c(=Nc3ccc(S(N)(=O)=O)cc3)c3ccc(N)cc3[nH]c2c1 — 2-fold higher, 20 µM (≈ 7.59 µg/mL)
- NS(=O)(=O)c1ccc(Nc2c3ccc(Cl)cc3nc3cc(Cl)ccc23)cc1 — higher, > 100 µM
- Nc1ccc2c(Nc3ccc(O)cc3)c3ccc(N)cc3nc2c1 — 2-fold higher, 20 µM (≈ 6.33 µg/mL)
- [N-]=[N+]=Nc1ccc2c(Nc3ccc(C(N)=O)cc3)c3ccc(N=[N+]=[N-])cc3nc2c1 — higher, > 100 µM
- COc1ccc2c(Nc3ccc(S(N)(=O)=O)cc3)c3ccc(OC)cc3nc2c1 — higher, > 100 µM

Test system: Plasmodium falciparum
Test: Inhibitory concentration against Plasmodium falciparum W2 infected erythrocytes
Type: functional, organism-based
Settings: not given

In the case of `C[C@@H]1CC[C@H]2[C@@H](C)C(=O)O[C@@H]3O[C@@]4(C)CC[C@@H]1[C@]32OO4` [ARTEMISININ], the IC50 is reported as 12 nM.

Test system: Jurkat
Test: Concentration required to reduce growth of human jurkat leukemia cells to 50% of control cultures, determined using a 72 hr continuous exposure
Type: functional, cell-based
Settings: not given
How it was run: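 Human Jurkat leukemia cells given continuous drug exposure for 72 h, then counted on a hemocytometer. IC50 is the concentration that cuts cell growth to 50% of untreated controls. Values are means of at least two independent determinations, with variation typically ±15%.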

Point of comparison: `CCCCCNCc1ccc(Nc2c3ccc(N)cc3nc3cc(N)ccc23)cc1`, IC50 16000 nM. Against it:
- CNc1ccc(Nc2c3ccccc3nc3ccccc23)cc1 — 11-fold lower, 1500 nM
- COc1cc(NS(C)(=O)=O)ccc1Nc1c2ccccc2nc2cc(N)ccc12 — lower, < 1000 nM
- COc1cc(Nc2c3ccccc3nc3ccccc23)ccc1NS(C)(=O)=O [o-Amsacrine] — 1.6-fold lower, 10000 nM
- Nc1ccc2c(Nc3ccccc3)c3ccc(N)cc3nc2c1 — within 1.5-fold, 15000 nM
- Nc1ccc2c(=Nc3ccc(S(N)(=O)=O)cc3)c3ccc(N)cc3[nH]c2c1 — within 1.5-fold, 20000 nM
- NS(=O)(=O)c1ccc(Nc2c3ccc(Cl)cc3nc3cc(Cl)ccc23)cc1 — higher, > 20000 nM
- CN(C)Cc1ccc(Nc2c3ccc(Cl)cc3nc3cc(Cl)ccc23)cc1 — 3.2-fold lower, 5000 nM
- COc1cc(Nc2c3ccc(N)cc3nc3cc(N)ccc23)ccc1NS(C)(=O)=O — 1.9-fold lower, 8500 nM
- CN(C)c1ccc(Nc2c3ccccc3nc3cc(N)ccc23)cc1 — lower, < 1000 nM
- CN(C)S(=O)(=O)c1ccc(Nc2c3ccc(N)cc3nc3cc(N)ccc23)cc1 — 3.2-fold lower, 5000 nM
- COc1cc(N=c2c3ccccc3[nH]c3cc(N)ccc23)ccc1NS(C)(=O)=O — lower, < 1000 nM
- CNc1ccc(Nc2c3ccc(N)cc3nc3cc(N)ccc23)cc1 — within 1.5-fold, 11500 nM
- CS(=O)(=O)Nc1ccc(Nc2c3ccc(N)cc3nc3cc(N)ccc23)cc1 — 16-fold lower, 1000 nM
- CNC(=O)c1ccc(Nc2c3ccc(N)cc3nc3cc(N)ccc23)cc1 — higher, > 20000 nM
- Nc1ccc2c(Nc3ccc(O)cc3)c3ccc(N)cc3nc2c1 — 1.6-fold lower, 10000 nM
- CS(=O)(=O)Nc1ccc(Nc2c3ccccc3nc3cc(N)ccc23)cc1 — 8-fold lower, 2000 nM
- [N-]=[N+]=Nc1ccc2c(Nc3ccc(C(N)=O)cc3)c3ccc(N=[N+]=[N-])cc3nc2c1 — 11-fold lower, 1500 nM
- Cc1ccc(Nc2c3ccc(N)cc3nc3cc(N)ccc23)cc1 — 5.3-fold lower, 3000 nM
- COc1ccc2c(Nc3ccc(S(N)(=O)=O)cc3)c3ccc(OC)cc3nc2c1 — 5.2-fold lower, 3100 nM

— ChEMBL document CHEMBL1127825, “Synthesis and in vitro evaluation of 9-anilino-3,6-diaminoacridines active against a multidrug-resistant strain of the malaria parasite Plasmodium falciparum” (J Med Chem, 1994)
